ChEMBL document CHEMBL3526038, “The role of a basolateral transporter in rosuvastatin transport and its interplay with apical breast cancer resistance protein in polarized cell monolayer systems” (Drug Metab Dispos, 2012)

Columns and labels:
[1] = Apparent permeability from apical to basolateral side of MDCK cells at 2 uM after 60 to 120 mins; assay type: ADME, cell-based, Canis lupus familiaris; settings: dog
In short: (§1)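 Monolayers on collagen-coated polycarbonate Transwells (0.4 μm pores), seeded at 60,000 cells/cm². Caco-2 were used at 21-28 days (TEER > 450 Ω·cm²); BCRP-MDCK at 7-11 days (TEER > 1200 Ω·cm²), stably expressing human ABCG2 R482 under neomycin selection. Rosuvastatin 2 μM in HBSSg pH 7.4 was dosed apically or basolaterally at 37°C. Samples were taken at 60 and 120 min for LC-MS/MS. Papp was determined; ER = Papp B-to-A / Papp A-to-B; triplicate.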

[2] = Apparent permeability from basolateral to apical side of human Caco2 cells at 2 uM after 60 to 120 mins; assay type: ADME, cell-based; settings: Caco-2; in short: as §1
[3] = Efflux ratio of apparent permeability from basolateral to apical over apical to basolateral side of MDCK cells at 2 uM after 60 to 120 mins; assay type: ADME, cell-based, Canis lupus familiaris; settings: dog; in short: as §1
BCRP [4] = experiment: Apparent permeability from apical to basolateral side of MDCK cells overexpressing BCRP at 2 uM after 60 to 120 mins; assay type: ADME, cell-based, Canis lupus familiaris; settings: dog; in short: as §1
[5] = Apparent permeability from apical to basolateral side of human Caco2 cells at 2 uM after 60 to 120 mins; assay type: ADME, cell-based; settings: Caco-2; in short: as §1
BCRP [6] = experiment: Efflux ratio of apparent permeability from basolateral to apical over apical to basolateral side of MDCK cells overexpressing BCRP at 2 uM after 60 to 120 mins; assay type: ADME, cell-based, Canis lupus familiaris; settings: dog; in short: as §1
[7] = Apparent permeability from basolateral to apical side of MDCK cells at 2 uM after 60 to 120 mins; assay type: ADME, cell-based, Canis lupus familiaris; settings: dog; in short: as §1
BCRP [8] = experiment: Apparent permeability from basolateral to apical side of MDCK cells overexpressing BCRP at 2 uM after 60 to 120 mins; assay type: ADME, cell-based, Canis lupus familiaris; settings: dog; in short: as §1
[9] = Efflux ratio of apparent permeability from basolateral to apical over apical to basolateral side of human Caco2 cells at 2 uM after 60 to 120 mins; assay type: ADME, cell-based; settings: Caco-2; in short: as §1
[10] = Activity at OSTalpha/OSTbeta in human Caco2 cells assessed as drug transport from basolateral to apical side at 2 uM in presence of spironolactone relative to control; assay type: ADME, cell-based; settings: caco-2, 2 µM
[11] = Activity at OSTalpha/OSTbeta in human Caco2 cells assessed as drug transport from basolateral to apical side at 2 uM in presence of dehydroepiandrosterone sulfate relative to control; assay type: ADME, cell-based; settings: caco-2, 2 µM
Homo sapiens = experiment: Total clearance in human at 40 mg, po; assay type: ADME, organism-based; settings: in vivo
[12] = Activity at OSTalpha/OSTbeta in human Caco2 cells assessed as drug transport from basolateral to apical side at 2 uM in presence of lithocholate acid relative to control; assay type: ADME, cell-based; settings: caco-2, 2 µM
[13] = Activity at OSTalpha/OSTbeta in human Caco2 cells assessed as drug transport from basolateral to apical side at 2 uM in presence of taurocholate relative to control; assay type: ADME, cell-based; settings: caco-2, 2 µM
[14] = Activity at OSTalpha/OSTbeta in human Caco2 cells assessed as drug transport from basolateral to apical side at 2 uM in presence of probenecid relative to control; assay type: ADME, cell-based; settings: caco-2, 2 µM
[15] = Activity at OSTalpha/OSTbeta in human Caco2 cells assessed as drug transport from basolateral to apical side at 2 uM in presence of rifamycin relative to control; assay type: ADME, cell-based; settings: caco-2, 2 µM
[16] = Oral bioavailability in human at 40 mg; assay type: ADME, organism-based; settings: in vivo
[17] = Activity at OSTalpha/OSTbeta in human Caco2 cells assessed as drug transport from apical to basolateral side at 50 uM in presence of 100 uM taurolithocholate relative to control; assay type: ADME, cell-based; settings: caco-2, 50 µM
In short: (§2)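 Caco-2 monolayers (21-28 days, TEER > 450 Ω·cm²). Rosuvastatin 50 μM was dosed apically with 10 μM atenolol as a low-permeability marker, in HBSSg/MES at pH 5.5. Basolateral buffer was HBSSg/HEPES pH 7.4, with or without tauroolithocholate (10, 50 or 100 μM). Incubated at 37°C. Basolateral samples were taken at 15, 30 and 60 min and measured by LC-MS/MS. Efflux was normalised to BCA protein and expressed as % control; triplicate.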

[18] = Activity at OSTalpha/OSTbeta in human Caco2 cells assessed as drug transport from apical to basolateral side at 50 uM in presence of 50 uM taurolithocholate relative to control; assay type: ADME, cell-based; settings: caco-2, 50 µM; in short: as §2
[19] = Activity at OSTalpha/OSTbeta in human Caco2 cells assessed as drug transport from basolateral to apical side at 2 uM in presence of estrone 3-sulfate relative to control; assay type: ADME, cell-based; settings: caco-2, 2 µM
[20] = Activity at OSTalpha/OSTbeta in human Caco2 cells assessed as drug transport from basolateral to apical side at 2 uM in presence of taurolithocholate relative to control; assay type: ADME, cell-based; settings: caco-2, 2 µM
[21] = Cellular uptake in human Caco2 cells after 30 mins by Michaelis-Menten equation analysis; assay type: ADME, cell-based, Caco-2
In short: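 Caco-2 monolayers (21-28 days). Rosuvastatin at various concentrations was dosed basolaterally in HBSSg pH 7.4 and incubated 30 min at 37°C. Apical samples and ice-cold-washed, acetonitrile-lysed cells were analysed by LC-MS/MS. Total uptake was fitted by nonlinear regression to saturable plus nonsaturable components to give Km; mean ± S.D., n = 3.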

[22] = Activity at OSTalpha/OSTbeta in human Caco2 cells assessed as drug transport from apical to basolateral side at 50 uM in presence of 10 uM taurolithocholate relative to control; assay type: ADME, cell-based; settings: caco-2, 50 µM; in short: as §2
[23] = Partition coefficient, pKa of the compound; assay type: physicochemical; settings: octanol/water
[24] = Activity at OSTalpha/OSTbeta in human Caco2 cells assessed as drug transport from basolateral to apical side at 2 uM in presence of indomethacin relative to control; assay type: ADME, cell-based; settings: caco-2, 2 µM
[25] = Cmax in healthy human at 20 mg, po; settings: in vivo
[26] = Activity at OSTalpha/OSTbeta in human Caco2 cells assessed as drug transport from basolateral to apical side at 2 uM in presence of digoxin relative to control; assay type: ADME, cell-based; settings: caco-2, 2 µM
[27] = Activity at OSTalpha/OSTbeta in human Caco2 cells assessed as drug transport from basolateral to apical side at 2 uM in presence of bromosulfophthalein relative to control; assay type: ADME, cell-based; settings: caco-2, 2 µM
[28] = Activity at OSTalpha/OSTbeta in human Caco2 cells assessed as drug transport from basolateral to apical side at 2 uM in presence of chenodoxycholate relative to control; assay type: ADME, cell-based; settings: caco-2, 2 µM

COc1cc2nc(N3CCN(C(=O)c4ccco4)CC3)nc(N)c2cc1OC [PRAZOSIN]
Papp A→B at 2 µM [1]: 4.32 ×10⁻⁶ cm/s | Papp B→A at 2 µM [2]: 41.1 ×10⁻⁶ cm/s | efflux ratio at 2 µM [3]: 3.1 | Papp A→B at 2 µM (BCRP [4]): 1.31 ×10⁻⁶ cm/s | Papp A→B at 2 µM [5]: 3.92 ×10⁻⁶ cm/s | efflux ratio at 2 µM (BCRP [6]): 34.5 | Papp B→A at 2 µM [7]: 13.6 ×10⁻⁶ cm/s | Papp B→A at 2 µM (BCRP [8]): 45.1 ×10⁻⁶ cm/s | efflux ratio at 2 µM [9]: 10.5

CC(C)c1nc(N(C)S(C)(=O)=O)nc(-c2ccc(F)cc2)c1/C=C/[C@@H](O)C[C@@H](O)CC(=O)[O-].CC(C)c1nc(N(C)S(C)(=O)=O)nc(-c2ccc(F)cc2)c1/C=C/[C@@H](O)C[C@@H](O)CC(=O)[O-].[Ca+2] [ROSUVASTATIN CALCIUM]
Drug transport [10]: 35.1% | Drug transport [11]: 38.1% | CL (Homo sapiens): 70% | Papp A→B at 2 µM [1]: 0.43 ×10⁻⁶ cm/s | Papp B→A at 2 µM [2]: 20.7 ×10⁻⁶ cm/s | Drug transport [12]: 42.6% | efflux ratio at 2 µM [3]: 1.1 | Drug transport [13]: 29.1% | Drug transport [14]: 73.8% | Drug transport [15]: 21.4% | Papp A→B at 2 µM (BCRP [4]): 0.28 ×10⁻⁶ cm/s | bioavailability [16]: 20% | Papp A→B at 2 µM [5]: 0.25 ×10⁻⁶ cm/s | Drug transport [17]: 359% | Drug transport [18]: 436% | Drug transport [19]: 28.7% | Drug transport [20]: 30.1% | Kd ([21]; caco-2): 0.9985 µL/min/mg | Km at 0.5 h ([21]; human, Caco-2 cells): 4.21 µM | Jmax ([21]; human, caco-2, 0.5 h): 24.64 pmol/min/mg | Drug transport [22]: 338% | efflux ratio at 2 µM (BCRP [6]): 5.8 | pKa [23]: 4.2 | Papp B→A at 2 µM [7]: 0.49 ×10⁻⁶ cm/s | Drug transport [24]: 32.7% | Papp B→A at 2 µM (BCRP [8]): 1.63 ×10⁻⁶ cm/s | Cmax [25]: 6 nM | efflux ratio at 2 µM [9]: 83.2 | Drug transport [26]: 43.9% | Drug transport [27]: 23.5% | Drug transport [28]: 27.9%
